Activity calls are given as the source filed them. No cut-off for these calls is given here.
Columns and labels:
albumin = albumin (Homo sapiens, UniProt P02768); assay: Binding affinity to human serum albumin at 100 ug/mL after 3 hrs relative to control; format: ADME; conditions: read-out: PB (converted)
Procedure, shortened: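 Peptide at 100 μg/mL in PBS (50 μL) was incubated with HSA-conjugated Sepharose resin for 3 h at 25 °C, then centrifuged (1000 rpm, 10 min). Unbound peptide in the supernatant was quantified by micro BCA assay. Nonspecific adsorption was corrected with NHS-inactivated, albumin-free resin.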

Rattus norvegicus [1] = assay: Antidiabetic activity in Sprague-Dawley rat assessed as increase of plasma insulin level at 25 nmol/kg, ip administered 0.5 hrs prior to glucose challenge measured at 15 mins by ELISA; format: functional
Rattus norvegicus [2] = assay: AUC (0 to infinity) in Sprague-Dawley rat at 15 nmol/kg, sc by LC-MS/MS analysis; format: ADME, organism-based, Plasma; parameters: dose 15 nmol/kg, route subcutaneous, time infinity; conditions: in vivo
[3] = Half life in Sprague-Dawley rat plasma at 1000 ng/mL by LC-MS/MS analysis; format: ADME, cell-free
Mus musculus [4] = assay: Hypoglycemic activity in C57BL/6J-m+/+Leprdb (db/db) mouse assessed as time required to reduce plasma glucose level below 8.35 mM at 25 nmol/kg, ip administered for 0.5 hrs; format: functional
Procedure, shortened: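 Non-fasted male db/db mice (7 weeks, free access to food and water) got a single ip injection (25 or 150 nmol/kg) or saline. Mean ± SD, n = 6.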

[5] = Mean residence time in Sprague-Dawley rat at 15 nmol/kg, sc by LC-MS/MS analysis; format: ADME, organism-based; conditions: in vivo
[6] = Tmax in Sprague-Dawley rat at 15 nmol/kg, sc by LC-MS/MS analysis; format: ADME, organism-based; conditions: in vivo
[7] = Cmax in Sprague-Dawley rat at 15 nmol/kg, sc by LC-MS/MS analysis; format: ADME, organism-based; parameters: dose 15 nmol/kg, route subcutaneous; conditions: in vivo
Rattus norvegicus [8] = assay: Antidiabetic activity in Sprague-Dawley rat assessed as reduction of plasma glucose level at 25 nmol/kg, ip administered 0.5 hrs prior to glucose challenge measured at 15 to 60 mins by OGTT; format: functional, organism-based
[9] = Elimination half life in Sprague-Dawley rat at 15 nmol/kg, sc by LC-MS/MS analysis; format: ADME, organism-based; conditions: in vivo, read-out: beta t1/2 (converted)
Rattus norvegicus [10] = assay: Antidiabetic activity in Sprague-Dawley rat assessed as reduction of plasma glucose level at 25 nmol/kg, ip administered 0.5 hrs prior to glucose challenge by OGTT (reference value: 13.32 +/- 1.84 mM); format: functional
Rattus norvegicus [11] = assay: Antidiabetic activity in Sprague-Dawley rat assessed as increase of plasma insulin level at 25 nmol/kg, ip administered 0.5 hrs prior to glucose challenge measured at 45 mins by ELISA; format: functional
Rattus norvegicus [12] = assay: Antidiabetic activity in Sprague-Dawley rat assessed as increase of plasma insulin level at 25 nmol/kg, ip administered 0.5 hrs prior to glucose challenge measured for 120 mins by ELISA; format: functional, organism-based
Procedure, shortened: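 SD rats (200−250 g, n = 6/group) were fasted 12 h and given compound ip (25 nmol/kg) or saline 0.5 h before oral glucose (10 g/kg). Tail-vein blood glucose was read with a meter at −30, 0, 15, 30, 45, 60, 90, 120 and 180 min. Insulin was measured by rat insulin ELISA. Mean ± SD.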

Rattus norvegicus [13] = assay: Anticoagulant activity in Sprague-Dawley rat assessed as thombin time at 150 nmol/kg, iv administered for 6 days measured on day 7 by coagulometric analysis (reference value: 19.38 +/- 0.72 secs); format: functional
Mus musculus [14] = assay: Hypoglycemic activity in C57BL/6J-m+/+Leprdb (db/db) mouse assessed as time required to reduce plasma glucose level below 8.35 mM at 150 nmol/kg, ip administered for 0.5 hrs; format: functional
Procedure, shortened: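 Non-fasted male db/db mice (7 weeks, free access to food and water) got a single ip injection (25 or 150 nmol/kg) or saline. Glucose AUC0−48h and the time for glucose to return below 8.35 mM were derived. Mean ± SD, n = 6.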

Mus musculus [15] = assay: Hypoglycemic activity in C57BL/6J-m+/+Leprdb (db/db) mouse assessed as reduction of plasma glucose level at 25 nmol/kg, ip administered 0.5 hrs prior to glucose challenge measured at 21.5 hrs by IPGTT (reference value: >30 mM); format: functional
Rattus norvegicus [16] = assay: Anticoagulant activity in Sprague-Dawley rat assessed as activated […] time at 25 nmol/kg, iv administered for 6 days measured on day 7 by coagulometric analysis (reference value: 26.5 +/- 0.81 secs); format: functional
Rattus norvegicus [17] = assay: Anticoagulant activity in Sprague-Dawley rat assessed as prothombin time at 25 nmol/kg, iv administered for 6 days measured on day 7 by coagulometric analysis (reference value: 13.5 +/- 0.32 secs); format: functional
Mus musculus [18] = assay: Hypoglycemic activity in C57BL/6J-m+/+Leprdb (db/db) mouse assessed as reduction of plasma glucose level at 25 nmol/kg, ip administered 0.5 hrs prior to glucose challenge measured up to 17 hrs by IPGTT (reference value: >30 mM); format: functional
Mus musculus [19] = assay: Hypoglycemic activity in C57BL/6J-m+/+Leprdb (db/db) mouse assessed as reduction of plasma glucose level at 25 nmol/kg, ip administered 0.5 hrs prior to glucose challenge measured after 18 to 21 hrs by IPGTT (reference value: >30 mM); format: functional
Mus musculus [20] = assay: Hypoglycemic activity in C57BL/6J-m+/+Leprdb (db/db) mouse assessed as reduction of plasma glucose level at 25 nmol/kg, ip administered 0.5 hrs prior to glucose challenge measured at 21.5 to 24 hrs by IPGTT; format: functional, organism-based
Rattus norvegicus [21] = assay: Anticoagulant activity in Sprague-Dawley rat assessed as thombin time at 25 nmol/kg, iv administered for 6 days measured on day 7 by coagulometric analysis (reference value: 19.38 +/- 0.72 secs); format: functional
Rattus norvegicus [22] = assay: Anticoagulant activity in Sprague-Dawley rat assessed as prothombin time at 150 nmol/kg, iv administered for 6 days measured on day 7 by coagulometric analysis (reference value: 13.5 +/- 0.32 secs); format: functional
Rattus norvegicus [23] = assay: Anticoagulant activity in Sprague-Dawley rat assessed as activated […] time at 150 nmol/kg, iv administered for 6 days measured on day 7 by coagulometric analysis (reference value: 26.5 +/- 0.81 secs); format: functional
[24] = target: Glucagon-like peptide 1 receptor (Homo sapiens, UniProt P43220); assay: Activation of human GLP-1 receptor overexpressed in HEK293 cells assessed as cAMP accumulation after 20 mins by HTRF assay; format: functional, cell-based
Chain of Glucagon-like peptide 1 receptor (P43220 whole entry): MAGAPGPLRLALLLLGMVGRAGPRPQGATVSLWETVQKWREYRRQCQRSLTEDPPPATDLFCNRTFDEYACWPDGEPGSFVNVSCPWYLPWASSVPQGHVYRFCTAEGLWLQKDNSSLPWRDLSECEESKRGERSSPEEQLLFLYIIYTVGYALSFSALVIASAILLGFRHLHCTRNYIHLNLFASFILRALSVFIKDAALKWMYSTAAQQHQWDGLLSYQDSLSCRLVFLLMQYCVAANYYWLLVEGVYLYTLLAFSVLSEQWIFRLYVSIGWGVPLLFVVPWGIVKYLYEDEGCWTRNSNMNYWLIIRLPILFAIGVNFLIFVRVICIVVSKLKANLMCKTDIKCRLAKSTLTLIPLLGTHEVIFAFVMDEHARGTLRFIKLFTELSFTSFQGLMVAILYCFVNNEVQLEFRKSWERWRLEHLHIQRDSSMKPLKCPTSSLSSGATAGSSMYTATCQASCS

Chain of albumin (P02768 whole entry): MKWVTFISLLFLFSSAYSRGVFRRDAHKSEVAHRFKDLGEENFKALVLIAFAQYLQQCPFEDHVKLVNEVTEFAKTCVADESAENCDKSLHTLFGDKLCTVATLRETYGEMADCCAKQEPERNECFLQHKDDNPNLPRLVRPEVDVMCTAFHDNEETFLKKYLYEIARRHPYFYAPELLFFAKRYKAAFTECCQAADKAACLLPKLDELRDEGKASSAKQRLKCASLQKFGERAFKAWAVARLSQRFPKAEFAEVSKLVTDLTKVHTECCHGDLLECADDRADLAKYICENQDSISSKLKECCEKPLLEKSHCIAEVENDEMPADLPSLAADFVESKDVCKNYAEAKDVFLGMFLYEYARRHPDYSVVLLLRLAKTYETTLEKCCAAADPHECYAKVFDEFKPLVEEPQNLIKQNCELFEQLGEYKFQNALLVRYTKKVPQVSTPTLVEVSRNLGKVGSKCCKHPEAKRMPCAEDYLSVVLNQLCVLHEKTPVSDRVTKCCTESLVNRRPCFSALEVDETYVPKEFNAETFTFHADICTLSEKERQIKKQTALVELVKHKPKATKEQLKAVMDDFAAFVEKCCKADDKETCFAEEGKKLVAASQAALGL

SMILES | fraction unbound at 3 h, 100 ug/mL (albumin) | Activity (Rattus norvegicus [1]) | AUC (Rattus norvegicus [2]) | half-life at 1000 ng/mL [3] | Time (Mus musculus [4]) | MRT [5] | Tmax [6] | Cmax [7] | Activity (Rattus norvegicus [8]) | half-life [9] | Activity (Rattus norvegicus [10]) | Activity (Rattus norvegicus [11]) | Activity (Rattus norvegicus [12]) | EC50 [24] | further results
CCCCCCCCCCCCCCCC(=O)N[C@@H](CCC(=O)NCCCC[C@H](NC(=O)[C@H](C)NC(=O)[C@H](C)NC(=O)[C@H](CCC(N)=O)NC(=O)CNC(=O)[C@H](CCC(=O)O)NC(=O)[C@H](CC(C)C)NC(=O)[C@H](Cc1ccc(O)cc1)NC(=O)[C@H](CO)NC(=O)[C@H](CO)NC(=O)[C@@H](NC(=O)[C@H](CC(=O)O)NC(=O)[C@H](CO)NC(=O)[C@@H](NC(=O)[C@H](Cc1ccccc1)NC(=O)[C@@H](NC(=O)CNC(=O)[C@H](CCC(=O)O)NC(=O)[C@H](C)NC(=O)[C@@H](N)Cc1cnc[nH]1)[C@@H](C)O)[C@@H](C)O)C(C)C)C(=O)N[C@@H](CCC(=O)O)C(=O)N[C@@H](Cc1ccccc1)C(=O)N[C@H](C(=O)N[C@@H](C)C(=O)N[C@@H](Cc1c[nH]c2ccccc12)C(=O)N[C@@H](CC(C)C)C(=O)N[C@H](C(=O)N[C@@H](CCCNC(=N)N)C(=O)NCC(=O)N[C@@H](CCCNC(=N)N)C(=O)NCC(=O)O)C(C)C)[C@@H](C)CC)C(=O)O [LIRAGLUTIDE] | 0.087 | 992.08 pM | 18100 ng·h/mL | 17.1 h | 19 h | 18.3 h | 1.51 h | 902 ng/mL | Active | 12.5 h | 8.3 mM | 425.34 pM | Active | – | –
CC[C@H](C)[C@H](NC(=O)[C@H](Cc1ccccc1)NC(=O)[C@H](CCC(=O)O)NC(=O)[C@H](CCCCN)NC(=O)[C@H](C)NC(=O)[C@H](C)NC(=O)[C@H](CCC(N)=O)NC(=O)CNC(=O)[C@H](CCC(=O)O)NC(=O)[C@H](CC(C)C)NC(=O)[C@H](Cc1ccc(O)cc1)NC(=O)[C@H](CO)NC(=O)[C@H](CO)NC(=O)[C@@H](NC(=O)[C@H](CC(=O)O)NC(=O)[C@H](CO)NC(=O)[C@@H](NC(=O)[C@H](Cc1ccccc1)NC(=O)[C@@H](NC(=O)CNC(=O)[C@H](CCC(=O)O)NC(=O)CNC(=O)[C@@H](N)Cc1cnc[nH]1)[C@@H](C)O)[C@@H](C)O)C(C)C)C(=O)N[C@@H](C)C(=O)N[C@@H](Cc1c[nH]c2ccccc12)C(=O)N[C@@H](CC(C)C)C(=O)N[C@H](C(=O)N[C@@H](CCCCN)C(=O)NCC(=O)N[C@@H](CCCNC(=N)N)C(=O)N[C@@H](CSC1CC(=O)N(CCCCCCCCCCCC(=O)Nc2ccc(C(c3c(O)c4ccccc4oc3=O)c3c(O)c4ccccc4oc3=O)cc2)C1=O)C(N)=O)C(C)C (some centres undefined) | 0.06 | 1052.22 pM | 36800 ng·h/mL | 55.8 h | 22.5 h | 29.8 h | 1.3 h | 907 ng/mL | Active | 18.8 h | 7.8 mM | 524.26 pM | Active | 0.0242 nM | TT (Rattus norvegicus [13]): 19.8 s; Time (Mus musculus [14]): 30.4 h; Activity (Mus musculus [15]): 16.25 mM; APTT (Rattus norvegicus [16]): 26.76 s; PT (Rattus norvegicus [17]): 13.39 s; Activity (Mus musculus [18]): <12 mM; Activity (Mus musculus [19]): <16 mM; Activity (Mus musculus [20]): Active; TT (Rattus norvegicus [21]): 19.4 s; PT (Rattus norvegicus [22]): 13.53 s; APTT (Rattus norvegicus [23]): 26.48 s
CC[C@H](C)[C@H](NC(=O)[C@H](Cc1ccccc1)NC(=O)[C@H](CCC(=O)O)NC(=O)[C@H](CCCCN)NC(=O)[C@H](C)NC(=O)[C@H](C)NC(=O)[C@H](CCC(N)=O)NC(=O)CNC(=O)[C@H](CCC(=O)O)NC(=O)[C@H](CC(C)C)NC(=O)[C@H](Cc1ccc(O)cc1)NC(=O)[C@H](CO)NC(=O)[C@H](CSC1CC(=O)N(CCCCCC(=O)Nc2ccc(C(c3c(O)c4ccccc4oc3=O)c3c(O)c4ccccc4oc3=O)cc2)C1=O)NC(=O)[C@@H](NC(=O)[C@H](CC(=O)O)NC(=O)[C@H](CO)NC(=O)[C@@H](NC(=O)[C@H](Cc1ccccc1)NC(=O)[C@@H](NC(=O)CNC(=O)[C@H](CCC(=O)O)NC(=O)CNC(=O)[C@@H](N)Cc1cnc[nH]1)[C@@H](C)O)[C@@H](C)O)C(C)C)C(=O)N[C@@H](C)C(=O)N[C@@H](Cc1c[nH]c2ccccc12)C(=O)N[C@@H](CC(C)C)C(=O)N[C@H](C(=O)N[C@@H](CCCCN)C(=O)NCC(=O)N[C@@H](CCCNC(=N)N)C(N)=O)C(C)C (some centres undefined) | 0.162 | – | – | 20.7 h | – | – | – | – | – | – | – | – | – | 0.0336 nM | –
CC[C@H](C)[C@H](NC(=O)[C@H](Cc1ccccc1)NC(=O)[C@H](CCC(=O)O)NC(=O)[C@H](CCCCN)NC(=O)[C@H](C)NC(=O)[C@H](C)NC(=O)[C@H](CCC(N)=O)NC(=O)CNC(=O)[C@H](CCC(=O)O)NC(=O)[C@H](CC(C)C)NC(=O)[C@H](Cc1ccc(O)cc1)NC(=O)[C@H](CO)NC(=O)[C@H](CO)NC(=O)[C@@H](NC(=O)[C@H](CC(=O)O)NC(=O)[C@H](CO)NC(=O)[C@@H](NC(=O)[C@H](Cc1ccccc1)NC(=O)[C@@H](NC(=O)CNC(=O)[C@H](CCC(=O)O)NC(=O)CNC(=O)[C@@H](N)Cc1cnc[nH]1)[C@@H](C)O)[C@@H](C)O)C(C)C)C(=O)N[C@@H](C)C(=O)N[C@@H](Cc1c[nH]c2ccccc12)C(=O)N[C@@H](CC(C)C)C(=O)N[C@H](C(=O)N[C@@H](CSC1CC(=O)N(CCCCCC(=O)Nc2ccc(C(c3c(O)c4ccccc4oc3=O)c3c(O)c4ccccc4oc3=O)cc2)C1=O)C(=O)NCC(=O)N[C@@H](CCCNC(=N)N)C(N)=O)C(C)C (some centres undefined) | 0.198 | – | – | 22.1 h | – | – | – | – | – | – | – | – | – | 0.0073 nM | –

— ChEMBL document CHEMBL3108706, “Design, synthesis, and biological activity of novel dicoumarol glucagon-like peptide 1 conjugates” (J Med Chem, 2013)
